ChEMBL document CHEMBL1671794, “Synthesis and SAR studies on azetidine-containing dipeptides as HCMV inhibitors” (Bioorg Med Chem, 2011)
Active and inactive are the calls of the source. The calls are words filed in the database; no cut-off is given here.

Legend:
Human betaherpesvirus 5 = assay: Antiviral activity against human cytomegalovirus infected in HELF assessed as decrease in plaque formation after 7 days by microscopy; type: functional, organism-based; conditions: Human betaherpesvirus 5, HELF, 168 h
Method in brief: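 Confluent HEL fibroblasts were infected with HCMV Davis strain at 100 PFU per well. After 2 h, residual virus was removed and compound-containing medium was added in duplicate. Cells were incubated for 7 days at 37 °C, then ethanol-fixed and Giemsa-stained, and cytopathogenicity was scored microscopically.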

[1] = Cytotoxicity against HELF cells assessed as after 3 days by Coulter counting analysis; type: cell-based; conditions: human; for MCC at 72 h / CC50 at 72 h: HELF cells; for CC50: helf, 72 h
Method in brief: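 HEL cells were seeded at 5 × 10^3 cells/well and allowed to grow for 24 h before compound dilutions were added. After 3 days at 37 °C, cells were counted with a Coulter Counter.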

Human alphaherpesvirus 3 [2] = assay: Antiviral activity against Thymidine kinase-deficient Varicella-zoster virus 07-1 infected in HELF assessed as virus-induced cytopathogenicity after 5 days by microscopy; type: functional, organism-based; conditions: Human alphaherpesvirus 3, 07-1, HELF, 120 h
Human alphaherpesvirus 3 [3] = assay: Antiviral activity against Thymidine kinase-positive Varicella-zoster virus Oka infected in HELF assessed as virus-induced cytopathogenicity after 5 days by microscopy; type: functional; conditions: Human alphaherpesvirus 3, strain Oka vaccine, 120 h
[4] = tested on: Mammalian orthoreovirus 1; assay: Antiviral activity against reovirus-1 infected in african green monkey Vero cells assessed as virus-induced cytopathogenicity at 20 to 100 uM after 4 days by microscopy; type: functional, organism-based
Method in brief: (§1)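 Confluent cell monolayers were inoculated with 100 CCID50 of virus. After 1 h of adsorption, residual virus was removed and cultures were incubated with fivefold serial compound dilutions. Cytopathicity was scored microscopically once it was complete in the untreated infected controls.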

Coxsackievirus B4 = assay: Antiviral activity against coxsackievirus B4 infected in african green monkey Vero cells assessed as virus-induced cytopathogenicity at 20 to 100 uM after 4 days by microscopy; type: functional, organism-based; method in brief: as §1
Human alphaherpesvirus 2 = assay: Antiviral activity against Human herpesvirus 2 strain G infected in HELF assessed as virus-induced cytopathogenicity at 20 to 100 uM after 4 days by microscopy; type: functional, organism-based; method in brief: as §1
[5] = tested on: Vesicular stomatitis virus; assay: Antiviral activity against Vesicular stomatitis virus infected in HELF assessed as virus-induced cytopathogenicity at 20 to 100 uM after 4 days by microscopy; type: functional, organism-based
Method in brief: (§2)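 Near-confluent MDCK (influenza) or confluent HEL monolayers were inoculated with 100 CCID50 of virus. After 1-h adsorption, residual virus was removed, and cells were incubated with fivefold serial dilutions of compound. Cytopathicity was scored microscopically once untreated infected controls reached complete CPE. Minimal cytotoxic concentration was read as microscopically visible alteration of cell morphology.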

Influenza A virus [6] = assay: Antiviral activity against Influenza A virus H1N1 infected in MDCK assessed as virus-induced cytopathogenicity at 20 to 100 uM after 4 days by microscopy; type: functional, organism-based; method in brief: as §2
Sindbis virus = assay: Antiviral activity against Sindbis virus infected in african green monkey Vero cells assessed as virus-induced cytopathogenicity at 20 to 100 uM after 4 days by microscopy; type: functional, organism-based; method in brief: as §1
Feline coronavirus = assay: Antiviral activity against Feline coronavirus infected in CrFK assessed as virus-induced cytopathogenicity at 20 to 100 uM after 4 days by microscopy; type: functional, organism-based; method in brief: as §1
Human respirovirus 3 = assay: Antiviral activity against parainfluenza-3 infected in african green monkey Vero cells assessed as virus-induced cytopathogenicity at 20 to 100 uM after 4 days by microscopy; type: functional, organism-based; method in brief: as §1
Human alphaherpesvirus 1 = assay: Antiviral activity against Human herpesvirus 1 strain KOS infected in HELF assessed as virus-induced cytopathogenicity at 20 to 100 uM after 4 days by microscopy; type: functional, organism-based; method in brief: as §1
Influenza A virus [7] = assay: Antiviral activity against Influenza A virus H3N2 infected in MDCK assessed as virus-induced cytopathogenicity at 20 to 100 uM after 4 days by microscopy; type: functional, organism-based; method in brief: as §2
Influenza A virus [8] = assay: Antiviral activity against Influenza A virus infected in MDCK assessed as virus-induced cytopathogenicity at 20 to 100 uM after 4 days by microscopy; type: functional, organism-based; method in brief: as §2

C[C@H](NC(=O)[C@]1(Cc2ccccc2)CCN1C(=O)Oc1cccc2ccccc12)C(N)=O
EC50 (Human betaherpesvirus 5): 45 µM | MCC at 72 h [1]: > 100 µM | CC50 [1]: > 100 µM | IC50 (Human alphaherpesvirus 3 [2]): 47.7 µM | IC50 (Human alphaherpesvirus 3 [3]): 47.7 µM

C[C@H](NC(=O)[C@]1(Cc2ccccc2)CCN1S(=O)(=O)c1ccc2ccccc2c1)C(N)=O
EC50 (Human betaherpesvirus 5): > 100 µM | MCC at 72 h [1]: > 100 µM | CC50 [1]: > 100 µM | IC50 (Human alphaherpesvirus 3 [2]): 76.5 µM | IC50 (Human alphaherpesvirus 3 [3]): > 100 µM

C[C@H](NC(=O)[C@@]1(Cc2ccccc2)CCN1C(=O)OCc1ccccc1)C(=O)NCc1ccccc1 (racemic)
EC50 (Human betaherpesvirus 5): > 4 µM | MCC at 72 h [1]: ≥ 20 µM | CC50 [1]: 42 µM

C[C@H](NC(=O)[C@]1(Cc2ccccc2)CCN1C(=O)OCc1ccccc1)C(N)=O
EC50 (Human betaherpesvirus 5): 32 µM | MCC at 72 h [1]: > 50 µM | CC50 [1]: 50 µM

CC(C)[C@H](NC(=O)[C@@]1(Cc2ccccc2)CCN1C(=O)OCc1ccccc1)C(N)=O
EC50 (Human betaherpesvirus 5): > 100 µM | MCC at 72 h [1]: > 100 µM | CC50 [1]: 85 µM

C[C@H](NC(=O)[C@H](Cc1ccccc1)NC(=O)OCc1ccccc1)C(=O)NC(C)(C)C
EC50 (Human betaherpesvirus 5): > 100 µM | MCC at 72 h [1]: > 100 µM | CC50 [1]: > 100 µM

NCCCC[C@H](NC(=O)C1(Cc2ccccc2)CCN1C(=O)OCc1ccccc1)C(N)=O (mixture of isomers)
EC50 (Human betaherpesvirus 5): > 100 µM | MCC at 72 h [1]: > 100 µM | CC50 [1]: > 100 µM

C[C@H](NC(=O)[C@@]1(Cc2ccccc2)CCN1C(=O)OCc1ccccc1)C(=O)NC(C)(C)C (mixture of isomers)
EC50 (Human betaherpesvirus 5): 49 µM | MCC at 72 h [1]: > 100 µM | CC50 [1]: > 100 µM | IC50 (Human alphaherpesvirus 3 [2]): 60 µM | IC50 (Human alphaherpesvirus 3 [3]): 63 µM

C[C@H](NC(=O)[C@]1(Cc2ccccc2)CCN1C(=O)NCc1ccccc1)C(N)=O
EC50 (Human betaherpesvirus 5): > 100 µM | MCC at 72 h [1]: > 100 µM | CC50 [1]: > 100 µM

C[C@H](NC(=O)[C@]1(Cc2ccccc2)CCN1C(=O)OCc1ccccc1)C(=O)NC1CCCCC1
EC50 (Human betaherpesvirus 5): > 100 µM | MCC at 72 h [1]: > 100 µM | CC50 [1]: > 100 µM

CC(C)[C@H](NC(=O)[C@]1(Cc2ccccc2)CCN1C(=O)OCc1ccccc1)C(N)=O
MCC at 72 h [1]: > 100 µM | CC50 [1]: 100 µM

C[C@H](NC(=O)[C@]1(Cc2ccccc2)CCN1C(=O)N[C@@H](C)c1ccccc1)C(N)=O
EC50 (Human betaherpesvirus 5): > 100 µM | MCC at 72 h [1]: > 100 µM | CC50 [1]: > 100 µM

C[C@H](NC(=O)[C@]1(Cc2ccccc2)CCN1C(=O)OCc1ccccc1)C(=O)NC(C)(C)C
EC50 (Human betaherpesvirus 5): 45 µM | MCC at 72 h [1]: > 100 µM | IC50 (Human alphaherpesvirus 3 [2]): 62.5 µM

C[C@@H](NC(=O)[C@@]1(Cc2ccccc2)CCN1C(=O)OCc1ccccc1)C(N)=O
EC50 (Human betaherpesvirus 5): > 100 µM | MCC at 72 h [1]: > 100 µM | CC50 [1]: > 100 µM

C[C@@H](NC(=O)[C@]1(Cc2ccccc2)CCN1C(=O)OCc1ccccc1)C(N)=O
EC50 (Human betaherpesvirus 5): 63 µM | MCC at 72 h [1]: > 100 µM | CC50 [1]: 36 µM

CC(C)CNC(=O)[C@H](C)NC(=O)[C@@]1(Cc2ccccc2)CCN1C(=O)OCc1ccccc1
EC50 (Human betaherpesvirus 5): > 100 µM | MCC at 72 h [1]: > 100 µM

NC(=O)[C@H](Cc1ccccc1)NC(=O)[C@]1(Cc2ccccc2)CCN1C(=O)OCc1ccccc1
EC50 (Human betaherpesvirus 5): > 20 µM | MCC at 72 h [1]: 100 µM | CC50 [1]: 33 µM

NC(=O)[C@H](CCC(=O)O)NC(=O)C1(Cc2ccccc2)CCN1C(=O)OCc1ccccc1 (mixture of isomers)
EC50 (Human betaherpesvirus 5): > 100 µM | MCC at 72 h [1]: > 100 µM | CC50 [1]: > 100 µM

C[C@H](NC(=O)[C@]1(Cc2ccccc2)CCN1C(=O)OCc1ccccc1Cl)C(N)=O
EC50 (Human betaherpesvirus 5): > 20 µM | MCC at 72 h [1]: > 100 µM | CC50 [1]: > 100 µM

C[C@H](NC(=O)[C@]1(Cc2ccccc2)CCN1C(=O)OCc1ccccc1)C(=O)NCc1ccccc1
EC50 (Human betaherpesvirus 5): > 20 µM | MCC at 72 h [1]: 100 µM

C[C@H](NC(=O)[C@H](Cc1ccccc1)NC(=O)OCc1ccccc1)C(N)=O
EC50 (Human betaherpesvirus 5): > 100 µM | MCC at 72 h [1]: > 100 µM | CC50 [1]: > 100 µM

Nc1nc2c(ncn2COCCO)c(=O)[nH]1 [ACYCLOVIR]
MCC at 72 h [1]: > 1780 µM | CC50 [1]: > 1780 µM

C[C@H](NC(=O)[C@@]1(Cc2ccccc2)CCN1C(=O)OCc1ccccc1)C(=O)NC1CCCCC1
EC50 (Human betaherpesvirus 5): > 20 µM | MCC at 72 h [1]: 100 µM | CC50 [1]: 46 µM

C[C@H](NC(=O)[C@]1(Cc2ccccc2)CCN1C(=O)OCc1ccc([N+](=O)[O-])cc1)C(N)=O
EC50 (Human betaherpesvirus 5): > 20 µM | CC50 at 72 h [1]: > 100 µM | MCC at 72 h [1]: 100 µM | IC50 (Human alphaherpesvirus 3 [2]): 67 µM | IC50 (Human alphaherpesvirus 3 [3]): > 100 µM

C[C@H](NC(=O)[C@]1(Cc2ccccc2)CCN1C(=O)OCC1c2ccccc2-c2ccccc21)C(N)=O
Activity [4]: inactive | EC50 (Human betaherpesvirus 5): > 4 µM | Activity (Coxsackievirus B4): inactive | Activity (Human alphaherpesvirus 2): inactive | Activity [5]: inactive | Activity (Influenza A virus [6]): inactive | Activity (Sindbis virus): inactive | Activity (Feline coronavirus): inactive | Activity (Human respirovirus 3): inactive | MCC at 72 h [1]: 20 µM | CC50 [1]: 14 µM | Activity (Human alphaherpesvirus 1): inactive | Activity (Influenza A virus [7]): inactive | Activity (Influenza A virus [8]): inactive

C[C@H](NC(=O)[C@]1(Cc2ccccc2)CCN1C(=O)Oc1ccccc1)C(N)=O
EC50 (Human betaherpesvirus 5): > 20 µM | MCC at 72 h [1]: > 100 µM | CC50 [1]: > 100 µM | IC50 (Human alphaherpesvirus 3 [2]): 858 µM | IC50 (Human alphaherpesvirus 3 [3]): 69 µM

C[C@H](NC(=O)[C@]1(Cc2ccccc2)CCN1C(=O)CCc1ccccc1)C(N)=O
EC50 (Human betaherpesvirus 5): > 100 µM | CC50 at 72 h [1]: > 100 µM | MCC at 72 h [1]: 100 µM

CC(C)C[C@H](NC(=O)[C@@]1(Cc2ccccc2)CCN1C(=O)OCc1ccccc1)C(N)=O
EC50 (Human betaherpesvirus 5): 45 µM | MCC at 72 h [1]: > 100 µM | CC50 [1]: 66 µM

CC(C)CNC(=O)[C@H](C)NC(=O)[C@]1(Cc2ccccc2)CCN1C(=O)OCc1ccccc1
EC50 (Human betaherpesvirus 5): 63 µM | MCC at 72 h [1]: > 100 µM | CC50 [1]: > 100 µM | IC50 (Human alphaherpesvirus 3 [2]): 64.8 µM | IC50 (Human alphaherpesvirus 3 [3]): > 100 µM

Nc1nc(O)c2ncn(COC(CO)CO)c2n1 [GANCICLOVIR]
EC50 (Human betaherpesvirus 5): 7 µM | MCC at 72 h [1]: ≥ 1580 µM | CC50 [1]: 580 µM

CC(C)C[C@H](NC(=O)[C@]1(Cc2ccccc2)CCN1C(=O)OCc1ccccc1)C(N)=O
EC50 (Human betaherpesvirus 5): > 20 µM | MCC at 72 h [1]: 100 µM | CC50 [1]: 50 µM

C[C@H](NC(=O)[C@]1(Cc2ccccc2)CCN1C(=O)OCc1ccccc1)C(=O)N(C)C
EC50 (Human betaherpesvirus 5): > 100 µM | MCC at 72 h [1]: > 100 µM | CC50 [1]: > 100 µM

C[C@H](NC(=O)[C@@]1(Cc2ccccc2)CCN1C(=O)OCc1ccccc1)C(=O)N(C)C
EC50 (Human betaherpesvirus 5): > 100 µM | MCC at 72 h [1]: > 100 µM

NC(=O)[C@H](Cc1ccccc1)NC(=O)[C@@]1(Cc2ccccc2)CCN1C(=O)OCc1ccccc1
EC50 (Human betaherpesvirus 5): > 20 µM | MCC at 72 h [1]: 100 µM | CC50 [1]: 37 µM
